According to ChEMBL document CHEMBL2384909, “Development of Novel Alkene Oxindole Derivatives As Orally Efficacious AMP-Activated Protein Kinase Activators” (ACS Med Chem Lett, 2013):

Tests used:
[1] = target: T1, 5'-AMP-activated protein kinase catalytic subunit alpha-1 (Homo sapiens, UniProt Q13131); experiment: Activation of recombinant AMPK alpha1 (1 to 394) (unknown origin) at 20 ug/mL after 2 hrs by scintillation proximity assay relative to PT1
Target sequence in this assay (Q13131 whole entry, looked up): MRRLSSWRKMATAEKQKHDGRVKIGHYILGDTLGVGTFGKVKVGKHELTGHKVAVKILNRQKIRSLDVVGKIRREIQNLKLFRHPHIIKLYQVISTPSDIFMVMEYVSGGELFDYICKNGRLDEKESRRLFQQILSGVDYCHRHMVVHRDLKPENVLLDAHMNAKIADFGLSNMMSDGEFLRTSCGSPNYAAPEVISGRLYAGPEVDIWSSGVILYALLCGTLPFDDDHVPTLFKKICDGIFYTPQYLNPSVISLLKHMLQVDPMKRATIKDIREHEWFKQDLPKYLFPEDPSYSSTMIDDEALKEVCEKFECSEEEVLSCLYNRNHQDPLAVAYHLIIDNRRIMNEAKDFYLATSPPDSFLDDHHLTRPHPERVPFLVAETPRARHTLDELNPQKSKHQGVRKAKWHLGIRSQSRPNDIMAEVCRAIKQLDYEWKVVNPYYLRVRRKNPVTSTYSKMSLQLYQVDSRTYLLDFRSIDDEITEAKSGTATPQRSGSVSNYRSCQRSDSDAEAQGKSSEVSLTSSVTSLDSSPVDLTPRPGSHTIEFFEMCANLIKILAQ

[2] = target: AMPK alpha2/beta1/gamma1 (Homo sapiens) (UniProt P54646+P54619+Q9Y478); experiment: Activation of recombinant AMPK alpha2beta1gamma1 (unknown origin) at 20 ug/mL after 2 hrs by scintillation proximity assay relative to AMP; assay type: protein-complex assay
AMPK alpha2/beta1/gamma1 (Homo sapiens), sequence (P54619 whole entry partner): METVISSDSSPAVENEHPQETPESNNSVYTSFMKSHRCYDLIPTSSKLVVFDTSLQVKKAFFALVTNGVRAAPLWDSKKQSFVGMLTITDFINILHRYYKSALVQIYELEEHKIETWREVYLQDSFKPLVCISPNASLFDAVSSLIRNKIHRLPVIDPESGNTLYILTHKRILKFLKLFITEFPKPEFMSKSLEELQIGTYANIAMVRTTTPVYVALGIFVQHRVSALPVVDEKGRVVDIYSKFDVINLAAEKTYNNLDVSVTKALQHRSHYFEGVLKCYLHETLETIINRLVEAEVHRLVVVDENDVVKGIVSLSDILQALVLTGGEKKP
AMPK alpha2/beta1/gamma1 (Homo sapiens), sequence (P54646 whole entry): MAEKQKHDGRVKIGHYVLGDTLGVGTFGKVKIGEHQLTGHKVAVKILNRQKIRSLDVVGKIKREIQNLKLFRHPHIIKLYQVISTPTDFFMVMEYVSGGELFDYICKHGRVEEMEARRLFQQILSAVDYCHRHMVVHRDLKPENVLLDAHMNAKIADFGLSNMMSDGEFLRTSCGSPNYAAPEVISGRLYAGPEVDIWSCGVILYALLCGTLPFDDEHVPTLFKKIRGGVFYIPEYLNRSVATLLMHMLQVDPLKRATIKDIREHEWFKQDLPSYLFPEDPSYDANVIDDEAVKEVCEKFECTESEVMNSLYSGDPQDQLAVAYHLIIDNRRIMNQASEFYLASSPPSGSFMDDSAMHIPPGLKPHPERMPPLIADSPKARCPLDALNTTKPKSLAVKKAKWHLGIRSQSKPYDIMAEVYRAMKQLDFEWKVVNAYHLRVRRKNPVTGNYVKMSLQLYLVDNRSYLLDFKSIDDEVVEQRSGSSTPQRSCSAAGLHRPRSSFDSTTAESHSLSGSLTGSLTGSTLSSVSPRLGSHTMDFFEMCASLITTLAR
AMPK alpha2/beta1/gamma1 (Homo sapiens), sequence (Q9Y478 2-270 partner limits assumed): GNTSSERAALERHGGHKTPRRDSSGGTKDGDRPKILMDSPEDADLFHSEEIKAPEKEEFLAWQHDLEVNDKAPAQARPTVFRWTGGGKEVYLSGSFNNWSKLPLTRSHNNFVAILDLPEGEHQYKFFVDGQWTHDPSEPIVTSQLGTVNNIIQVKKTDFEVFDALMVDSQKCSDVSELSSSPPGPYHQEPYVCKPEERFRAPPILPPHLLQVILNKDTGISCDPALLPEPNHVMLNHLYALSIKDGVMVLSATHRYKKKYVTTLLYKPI

AMPK alpha2/beta1/gamma1 = AMPK alpha2/beta1/gamma1 (Homo sapiens, UniProt P54619+P54646+Q9Y478); experiment: Activation of recombinant AMPK alpha2beta1gamma1 (unknown origin) after 2 hrs by scintillation proximity assay; assay type: protein-complex assay
AMPK alpha2/beta1/gamma1, sequence (P54646 whole entry): as the sequence (P54646 whole entry) above
AMPK alpha2/beta1/gamma1, sequence (P54619 whole entry): as the sequence (P54619 whole entry partner) above
AMPK alpha2/beta1/gamma1, sequence (Q9Y478 whole entry): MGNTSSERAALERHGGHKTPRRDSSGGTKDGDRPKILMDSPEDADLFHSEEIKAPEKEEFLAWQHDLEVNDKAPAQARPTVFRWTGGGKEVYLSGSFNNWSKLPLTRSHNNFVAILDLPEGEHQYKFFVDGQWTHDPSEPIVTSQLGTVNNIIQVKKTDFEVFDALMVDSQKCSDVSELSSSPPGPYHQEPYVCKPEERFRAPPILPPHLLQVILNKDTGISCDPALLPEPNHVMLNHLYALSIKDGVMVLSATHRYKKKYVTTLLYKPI
Procedure, shortened: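 Activation of bacterially expressed AMPK α2β1γ1 was measured by scintillation proximity assay. Efficacy is expressed relative to AMP.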

L6 [3] = experiment: Induction of AMPK-mediated ACC phosphorylation in rat L6 cells by Western blotting analysis; assay type: cell-based
L6 [4] = experiment: Induction of AMPK phosphorylation in rat L6 cells by Western blotting analysis; assay type: cell-based
[5] = target: T1, 5'-AMP-activated protein kinase catalytic subunit alpha-1; experiment: Activation of recombinant AMPK alpha1 (1 to 394) (unknown origin) after 2 hrs by scintillation proximity assay
Target sequence in this assay (Q13131 whole entry): as the sequence (Q13131 whole entry, looked up) above

[6] = target: 5'-AMP-activated protein kinase catalytic subunit alpha-2 (Homo sapiens, UniProt P54646); experiment: Activation of human AMPK alpha2 (1 to 398) expressed in African green monkey COS7 cells; assay type: cell-based, COS-7
5'-AMP-activated protein kinase catalytic subunit alpha-2, sequence (P54646 whole entry): as the sequence (P54646 whole entry) above

[7] = target: T1, 5'-AMP-activated protein kinase catalytic subunit alpha-1; experiment: Activation of human AMPK alpha1 (1 to 394) expressed in African green monkey COS7 cells; assay type: cell-based, COS-7
Target sequence in this assay (Q13131 whole entry): as the sequence (Q13131 whole entry, looked up) above

Mus musculus = experiment: Antidiabetic activity in diet-induced obese C57BL/6J mouse assessed as reduction in plasma triglyceride at 150 mg/kg, po qd for 4 weeks (reference value: 0.62 +/- 0.02 mM); assay type: functional
[8] = Activation of AMPK in rat primary hepatocytes assessed as inhibition of fatty acid biosynthesis by 14C-acetate incorporation assay; assay type: cell-based; conditions: Hepatocyte
[9] = Activation of partially purified rat liver AMPK assessed as 33P-phosphorylation of SAMS peptide

Row | SMILES | Activity [1] [%] | Efficacy [2] [%] | EC50 (AMPK alpha2/beta1/gamma1) [µM] | also measured
1 | COC(=O)c1cc(/N=C2/NC(=O)/C(=C/c3ccc(-c4cc(C)c(C)cc4[N+](=O)[O-])o3)S2)ccc1Cl | < 50 |  |  | 
2 | O=C(O)c1cccc(CN2C(=O)/C(=C(\c3ccccc3)c3ccccc3OC(F)(F)F)c3ccccc32)c1 |  | 99 | 7.4 | 
3 | CC(C)/C(=C1\C(=O)N(Cc2cccc(C(=O)O)c2)c2ccccc21)c1ccccc1 |  | < 50 | > 10 | 
4 | O=C(O)c1cccc(CN2C(=O)/C(=C(/c3ccc(Cl)cc3)C3CCCCC3)c3ccccc32)c1 |  | 103 | 4.6 | 
5 | O=C(O)c1cccc(CN2C(=O)/C(=C(\c3ccccc3)c3ccccc3Cl)c3ccccc32)c1 |  | 101 | 1.8 | 
6 | CC(C)/C(=C1\C(=O)N(Cc2cccc(C(=O)O)c2)c2ccccc21)c1ccc(Cl)cc1 |  | 227 | 9.9 | 
7 | O=C(O)c1cccc(CN2C(=O)/C(=C/c3ccc(-c4cccc([N+](=O)[O-])c4)o3)c3ccccc32)c1 | 341 | 152 | 3.2 | Activity (L6 [3]): Dose-dependent effect; Activity (L6 [4]): Dose-dependent effect; EC50 [5]: 2.1 µM
8 | Cc1cc(-c2ccc(/C=C3\S/C(=N\c4ccc(Cl)c(C(=O)O)c4)NC3=O)o2)c([N+](=O)[O-])cc1C |  | 40 | 0.3 | EC50 [6]: 12 µM; EC50 [5]: 9.6 µM; EC50 [7]: 9 µM
9 | O=C(O)c1cccc(CN2C(=O)/C(=C(\c3ccccc3)c3cccnc3)c3ccccc32)c1 |  | 96 | 3.2 | 
10 | Cc1cc(-c2ccc(/C=C3\SC(=S)N(c4cccc(C(=O)O)c4)C3=O)o2)c([N+](=O)[O-])cc1C | < 50 |  |  | 
11 | O=C(O)c1cccc(CN2C(=O)/C(=C(\c3ccccc3)c3ccc(F)c(Cl)c3)c3ccccc32)c1 |  | 105 | 5.9 | 
12 | O=C(O)c1ccc(CN2C(=O)/C(=C(\c3ccccc3)c3ccc(Cl)cc3)c3ccccc32)nc1 |  | 75 | 9.2 | 
13 | O=C1N/C(=N/c2ccc(Cl)c(C(=O)O)c2)S/C1=C\c1ccc(-c2cccc([N+](=O)[O-])c2)o1 | 176 |  |  | 
14 | O=C(O)c1cccc(CN2C(=O)/C(=C/c3ccc(-c4ccc(F)c(Cl)c4)o3)c3ccccc32)c1 |  | 122 | 4.8 | Activity (L6 [3]): Dose-dependent effect; Activity (L6 [4]): Dose-dependent effect
15 | CN(C)C(=N)NC(=N)N [METFORMIN] |  |  |  | Activity (Mus musculus): 0.5 mM
16 | N#Cc1c(O)c2c(-c3ccc(-c4ccccc4O)cc3)csc2[nH]c1=O |  |  |  | IC50 [8]: 3.2 µM; EC50 [9]: 0.8 µM
17 | CC(C)c1ccc(/C(=C2/C(=O)N(Cc3cccc(C(=O)O)c3)c3ccccc32)c2ccccc2)cc1 |  | 97 | 4 | 
18 | Cc1cc(-c2ccc(/C=C3\S/C(=N\c4cccc(C(=O)O)c4)NC3=O)o2)c([N+](=O)[O-])cc1C | 106 |  |  | 
19 | Cc1cc(-c2ccc(/C=C3\S/C(=N\c4ccccc4C(=O)O)NC3=O)o2)c([N+](=O)[O-])cc1C | 55 |  |  | 
20 | Cc1cc(-c2ccc(/C=C3\S/C(=N\c4ccc(F)cc4)NC3=O)o2)c([N+](=O)[O-])cc1C | < 50 |  |  | 
21 | O=C1/C(=C(\c2ccccc2)c2ccc(Cl)cc2)c2ccccc2N1Cc1ccccc1 |  | 70 | 1 | 
22 | O=C1N/C(=N/c2ccc(Cl)c(C(=O)O)c2)S/C1=C\c1ccc(-c2ccccc2Cl)o1 | < 50 |  |  | 
23 | CC(C)NC(=O)c1cccc(CN2C(=O)/C(=C(\c3ccccc3)c3ccc(Cl)cc3)c3ccccc32)c1 |  | 151 | 4.5 | 
24 | O=C1N/C(=N/c2ccc(Cl)c(C(=O)O)c2)S/C1=C\c1ccc(-c2ccccc2[N+](=O)[O-])o1 | < 50 |  |  | 
